Assay results collected from several papers.
Organism: Severe acute respiratory syndrome coronavirus 2

`CC(=O)OC[C@H]1O[C@@H](Sc2nc(N)c(C(=O)Nc3ccc(Cl)cc3)c(=S)[nH]2)[C@H](OC(C)=O)[C@@H](OC(C)=O)[C@@H]1OC(C)=O` gave an IC50 of 77400 nM (viral replication; Vero C1008; 72 h).
With `CC[C@@H]1C[C@]1(NC(=O)[C@@H]1C[C@@H]2CN1C(=O)[C@H](C(C)(C)C)NC(=O)OCC(C)(C)CCCCc1cccc3c1CN(C3)C(=O)O2)C(=O)NS(=O)(=O)C1CC1` the IC50 was 3000 nM (viral replication; HEK-293T).
`CCN(CC)CCNC(=O)c1cc(Cl)c(N)cc1OC` has an IC50 of 468 nM (viral replication; inhibitor; Huh-7).
With `CC(=O)OC[C@H]1O[C@@H](Sc2nc(N)c(C(=O)Nc3ccccc3)c(=S)[nH]2)[C@H](OC(C)=O)[C@@H](OC(C)=O)[C@H]1OC(C)=O` the IC50 was 86000 nM (viral replication; Vero C1008; 72 h).
`Cc1cccc(C)c1OCC(=O)N[C@@H](Cc1ccccc1)[C@@H](O)C[C@H](Cc1ccccc1)NC(=O)[C@H](C(C)C)N1CCCNC1=O` gave an IC50 of 7790 to 12000 nM (viral replication; inhibitor; Vero C1008).
`CCN(CC)CCOc1ccc(C(O)(Cc2ccc(Cl)cc2)c2ccc(C)cc2)cc1` (stereo not drawn) gave an IC50 of 363 nM (viral replication; inhibitor; A549-ACE2).
For `CCCCCCCCC=CCCCCCCCC(=O)NCCO`, the IC50 was greater than 2000 nM (viral replication; inhibitor; Huh-7).
With `Nc1c2ccccc2nc2ccccc12` the IC50 was 4440 nM (viral replication; inhibitor; Calu-3; 40 h).
The IC50 of `Nc1nc(S[C@@H]2O[C@H](CO)[C@H](O)[C@H](O)[C@H]2O)[nH]c(=S)c1C(=O)Nc1ccccc1` is reported as 18500 nM (viral replication; Vero C1008; 72 h).
The IC50 of `CC(C)CCCCCCCCC[C@@H]1CC(=O)N[C@@H](CCC(=O)O)C(=O)N[C@@H](CC(C)C)C(=O)N[C@H](CC(C)C)C(=O)N[C@@H](C(C)C)C(=O)N[C@@H](CC(=O)O)C(=O)N[C@H](CC(C)C)C(=O)N[C@@H](CC(C)C)C(=O)O1` is reported as greater than 0.4 µg/mL (viral replication; inhibitor; Vero; 24 h).
`CCC(CC)COC(=O)[C@H](C)N[P@](=O)(OC[C@H]1O[C@@](C#N)(c2ccc3c(N)ncnn23)[C@H](O)[C@@H]1O)Oc1ccccc1` has an IC50 of 190 nM (plaque formation; inhibitor; Vero C1008).
The IC50 of `CCCCCCCCCCCCCCCC(=O)N[C@H]1C[C@@H](O)[C@@H](O)NC(=O)[C@@H]2[C@@H](O)[C@@H](C)CN2C(=O)[C@H]([C@@H](C)O)NC(=O)[C@H]([C@H](O)[C@@H](O)c2ccc(O)cc2)NC(=O)[C@@H]2C[C@@H](O)CN2C(=O)[C@H]([C@@H](C)O)NC1=O` is reported as 1.3 µg/mL (viral replication; inhibitor; Vero; 24 h).
`CCN(CC)CCCC(C)Nc1c2ccc(Cl)cc2nc2ccc(OC)cc12` (stereo not drawn) gave an IC50 of greater than 50000 nM (viral replication; Calu-3).
For `Nc1nc(S[C@@H]2O[C@H](CO)[C@H](O)[C@H](O)[C@H]2O)[nH]c(=S)c1C(=O)Nc1ccc(Cl)cc1`, the IC50 was 15400 nM (viral replication; Vero C1008; 72 h).
The IC50 of `CCC(CC)COC(=O)[C@H](C)N[P@](=O)(OC[C@H]1O[C@@](C#N)(c2ccc3c(N)ncnn23)[C@H](O)[C@@H]1O)Oc1ccccc1` is reported as 389 nM (viral replication; inhibitor; Calu-3; 40 h).
`CCN(CCO)CCCC(C)Nc1ccnc2cc(Cl)ccc12` (stereo not drawn) has an IC50 of 9210 nM (viral replication; inhibitor; Vero C1008).
`COCCCC/C(=N\OCCN)c1ccc(C(F)(F)F)cc1` has an IC50 of 2090 nM (viral replication; inhibitor; A549-ACE2).
With `O=C1CCC(N2C(=O)c3ccccc3C2=O)C(=O)N1` (stereo not drawn) the IC50 was greater than 2000 nM (viral replication; inhibitor; Huh-7).
`CC(CN1c2ccccc2Sc2ccccc21)N(C)C` (stereo not drawn) has an IC50 of 9210 nM (viral replication; inhibitor; Vero C1008).
With `CC(C)[N+]1(C)[C@@H]2CC[C@H]1C[C@@H](OC(=O)C(CO)c1ccccc1)C2` (stereo partly drawn) the IC50 was 56 nM (viral replication; inhibitor; Huh-7).
`CN1[C@@H]2CC[C@H]1C[C@@H](OC(c1ccccc1)c1ccc(Cl)cc1)C2` (stereo partly drawn) gave an IC50 of 8900 nM (cytopathic effect; Vero C1008; 72 h).
`Cc1cccc(/C=N/Nc2cc(N3CCOCC3)nc(OCCc3ccccn3)n2)c1` gave an IC50 of 12 nM (viral replication; inhibitor; Vero C1008).
`CCN(CC)CCOc1ccc(C(O)(Cc2ccc(Cl)cc2)c2ccc(C)cc2)cc1` (stereo not drawn) gave an IC50 of 4680 nM (viral replication; inhibitor; Vero C1008).
`C[C@@H](O)[C@H]1C(=O)N2C(C(=O)O)=C(S[C@@H]3CN[C@H](C(=O)N(C)C)C3)[C@H](C)[C@H]12` has an IC50 of greater than 2000 nM (viral replication; inhibitor; Huh-7).
With `C[C@@H]1O[C@@H](O[C@H]2C[C@@H](O)[C@]3(CO)[C@H]4[C@H](O)C[C@]5(C)[C@@H](C6=CC(=O)OC6)CC[C@]5(O)[C@@H]4CC[C@]3(O)C2)[C@H](O)[C@H](O)[C@H]1O` the IC50 was 30 nM (viral replication; inhibitor; Vero C1008).
`COc1ccc([C@@H]2Sc3ccccc3N(CCN(C)C)C(=O)[C@@H]2OC(C)=O)cc1` gave an IC50 of greater than 45000 nM (viral replication; inhibitor; Vero C1008).
For `Clc1ccc(C(Cn2ccnc2)OCc2ccsc2Cl)c(Cl)c1` (stereo not drawn), the IC50 was 2430 nM (viral replication; inhibitor; Calu-3; 40 h).
With `CN(C)CCCN1c2ccccc2Sc2ccc(Cl)cc21` the IC50 was 2240 nM (viral replication; inhibitor; A549-ACE2).
`CCCCc1oc2ccc(NS(C)(=O)=O)cc2c1C(=O)c1ccc(OCCCN(CCCC)CCCC)cc1` has an IC50 of 1500 nM (viral replication; inhibitor; Vero C1008).
`CC(C)(C)[C@@H]1NC(=O)O[C@@H]2CCC[C@H]2OC/C=C/C(F)(F)c2nc3ccccc3nc2O[C@@H]2C[C@@H](C(=O)N[C@]3(C(=O)NS(=O)(=O)C4(C)CC4)C[C@H]3C(F)F)N(C2)C1=O` gave an IC50 of greater than 50000 nM (viral replication; HEK-293T).
For `CN(C)CCC=C1c2ccccc2CCc2ccccc21`, the IC50 was 871 nM (viral replication; inhibitor; A549-ACE2).
`O=c1c(O[C@@H]2O[C@H](CO)[C@@H](O)[C@H](O)[C@H]2O)c(-c2ccc(O)c(O)c2)oc2cc(O)cc(O)c12` gave an IC50 of greater than 2000 nM (viral replication; inhibitor; Huh-7).
The IC50 of `Cc1ccc(NC(=O)c2c(N)nc(S[C@@H]3O[C@H](CO)[C@H](O)[C@H](O)[C@H]3O)[nH]c2=S)cc1` is reported as 34000 nM (viral replication; Vero C1008; 72 h).
The IC50 of `CCOP(=O)(OCC)N1C/C(=C\c2ccc(F)cc2)C(=O)C2(C1)C(c1ccc(F)cc1)CN(C)C21C(=O)Nc2ccc(Cl)cc21` (stereo not drawn) is reported as 13500 nM (viral replication; inhibitor; Vero C1008; 72 h).
The IC50 of `CCN(CC)CCO[C@H]1CC[C@@]2(C)C(=CC[C@@H]3[C@@H]2CC[C@]2(C)C(=O)CC[C@@H]32)C1` is reported as 2400 nM (viral replication; Vero C1008).
`CC(C)C(=O)OCC(=O)[C@@]12O[C@H](C3CCCCC3)O[C@@H]1C[C@H]1[C@@H]3CCC4=CC(=O)C=C[C@]4(C)[C@H]3[C@@H](O)C[C@@]12C` gave an IC50 of 8000 nM (viral replication; VeroE6/TMPRSS2).
With `CNc1ccc2oc(C[C@H]3O[C@@]4(CC[C@H]3C)O[C@H]([C@H](C)C(=O)c3ccc[nH]3)[C@H](C)C[C@H]4C)nc2c1C(=O)O` the IC50 was 1550 nM (viral replication; inhibitor; Calu-3; 40 h).
`COc1cc(Nc2c(C#N)cnc3cc(OCCCN4CCN(C)CC4)c(OC)cc23)c(Cl)cc1Cl` has an IC50 of 20 nM (viral replication; inhibitor; Huh-7).
`C=C1C(=O)[C@@]23[C@H](O)C[C@@H]4C(C)(C)C(=O)CC[C@@]4(C)[C@@H]2CC[C@@H]1[C@H]3O` gave an IC50 of 2900 nM (viral replication; inhibitor; Calu-3; 40 h).
`CC[C@H](C)[C@H]1C(=O)N2CCC[C@H]2C(=O)O[C@H](C(C)(C)C)C[C@@H](C)C[C@H](O)[C@H](C)C2=N[C@@H](CCC(=O)N[C@@H](Cc3ccc(OC)cc3)C(=O)N(C)[C@@H](C)C(=O)N1C)CS2` has an IC50 of 170 nM (viral replication; inhibitor; Vero C1008).
For `Nc1nc(S)[nH]c(=S)c1C(=O)Nc1ccc(Cl)cc1`, the IC50 was 289000 nM (viral replication; Vero C1008; 72 h).
The IC50 of `O=C1NCN(c2ccccc2)C12CCN(CCCC(c1ccc(F)cc1)c1ccc(F)cc1)CC2` is reported as 3160 nM (viral replication; inhibitor; Vero C1008).
For `Fc1ccc([C@@H]2CCNC[C@H]2COc2ccc3c(c2)OCO3)cc1`, the IC50 was 3550 nM (viral replication; Vero C1008).
`COC(=O)c1ccc2c(c1)NC(=O)/C2=C(\Nc1ccc(N(C)C(=O)CN2CCN(C)CC2)cc1)c1ccccc1` gave an IC50 of greater than 2000 nM (viral replication; inhibitor; Huh-7).
The IC50 of `COc1cc2c(cc1OC)CN(CCc1ccc(NC(=O)c3cccc4c(=O)c5cccc(OC)c5[nH]c34)cc1)CC2` is reported as 3890 nM (viral replication; inhibitor; A549-ACE2).
`NC(=O)c1nc(F)c[nH]c1=O` has an IC50 of greater than 100000 nM (viral replication; inhibitor; Vero C1008).
`CCSc1ccc2c(c1)N(CCCN1CCN(C)CC1)c1ccccc1S2` has an IC50 of 7090 nM (viral replication; inhibitor; Vero C1008).
The IC50 of `COc1cccc2c1CCCC2CCCN1CCN(C2CCCCC2)CC1` (stereo not drawn) is reported as 407 nM (viral replication; inhibitor; A549-ACE2).
